# Laboratory results reported in publication PMC3487391 (Journal of medicinal chemistry, 2011).
# Legend:
# CARM1 [1] = biological target: T1, CARM1 (Homo sapiens, UniProt Q86X55); type: biochemical; conditions: compound at 100 μM; substrates PABP1, CA150, SmB, histone H3
# T1 sequence (Q86X55 1-608): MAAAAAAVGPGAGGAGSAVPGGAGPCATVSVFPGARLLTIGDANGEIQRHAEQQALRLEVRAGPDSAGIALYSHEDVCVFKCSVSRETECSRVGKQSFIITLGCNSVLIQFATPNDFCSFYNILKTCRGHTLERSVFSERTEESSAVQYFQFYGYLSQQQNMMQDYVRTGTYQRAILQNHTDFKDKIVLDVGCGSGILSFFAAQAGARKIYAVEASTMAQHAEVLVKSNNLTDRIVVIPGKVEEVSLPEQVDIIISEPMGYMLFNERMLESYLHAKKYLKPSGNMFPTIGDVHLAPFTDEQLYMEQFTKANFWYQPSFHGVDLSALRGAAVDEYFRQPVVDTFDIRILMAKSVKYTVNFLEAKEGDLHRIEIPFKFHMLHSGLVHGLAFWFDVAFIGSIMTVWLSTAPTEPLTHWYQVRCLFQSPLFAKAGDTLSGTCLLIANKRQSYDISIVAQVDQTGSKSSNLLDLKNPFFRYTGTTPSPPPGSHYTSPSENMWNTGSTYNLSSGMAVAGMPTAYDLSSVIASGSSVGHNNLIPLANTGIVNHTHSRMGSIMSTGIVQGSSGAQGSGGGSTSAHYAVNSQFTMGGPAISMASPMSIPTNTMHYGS
# How it was run: (§1)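 Recombinant enzyme (0.1–0.2 μM) and substrate (0.5–1.5 μM) are incubated with [methyl-³H]AdoMet (85 Ci/mmol) in PBS pH 7.4. Test compound is present at 100 μM. Reactions run 90 min at 30 °C, are resolved by SDS/PAGE and transferred to PVDF. The membrane is sprayed with Enhance and exposed to film overnight. Substrate bands are located by Ponceau S, excised and counted (dpm) for graphic depiction.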
# LNCaP cells = assay: Cell viability by Cell Titer-Glo; type: cell-based; conditions: at concentrations that impacted the luciferase assay
# How it was run: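 LNCaP cells are grown in phenol-red-free RPMI1640 with 10% charcoal-stripped FCS and transfected with PSA(ARE)-LUC and CMV-Renilla. After 12 h they are treated with 20 nM DHT plus increasing concentrations of test compound. After 42–44 h, cells are washed twice with PBS and harvested, and 1/6 of them is assayed with CellTiter-Glo luminescent reagent for ATP-based viability.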
# [2] = tested on: PSA promoter in LNCaP cells; assay: PSA luciferase assay in LNCaP cells; type: cell-based, human; conditions: two days, relative to CMV-Renilla control
# How it was run: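 LNCaP cells are grown in phenol-red-free RPMI1640 with 10% charcoal-stripped FCS and seeded ~20 h before Lipofectamine transfection with 300 ng PSA(ARE)-LUC and 2 ng humanized CMV-Renilla. After 12 h, cells receive 20 nM DHT plus test compound at increasing concentrations. After 42–44 h, 5/6 of the washed, harvested cells go to a dual luciferase assay, normalised to Renilla. Values are mean ± SD of triplicates.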
# [3] = tested on: Flag-PABP1 methylation in HEK293 cells; assay: Tetracycline-inducible Flag-PABP1 methylation reporter system in HEK293 cells; type: cell-based, human; conditions: tetracycline-induced Flag-PABP1, methyl-specific PABP1 antibody
# How it was run: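 HEK293 cells engineered with a tetracycline-controlled TetR repressor carry tetO-regulated Flag-PABP1. Tetracycline is added with test compound to induce Flag-PABP1. Lysates are resolved by SDS-PAGE, where Flag-PABP1 migrates slower than endogenous PABP1. Its methylation is detected by immunoblot with an in-house methyl-specific PABP1 antibody.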
# Suv39H1 = biological target: T2, Suv39H1 (Homo sapiens, UniProt O43463); assay: In vitro methylation fluorograph, Suv39H1 with H3 as substrate; type: biochemical; conditions: compound at 100 μM
# T2 sequence (O43463 1-412): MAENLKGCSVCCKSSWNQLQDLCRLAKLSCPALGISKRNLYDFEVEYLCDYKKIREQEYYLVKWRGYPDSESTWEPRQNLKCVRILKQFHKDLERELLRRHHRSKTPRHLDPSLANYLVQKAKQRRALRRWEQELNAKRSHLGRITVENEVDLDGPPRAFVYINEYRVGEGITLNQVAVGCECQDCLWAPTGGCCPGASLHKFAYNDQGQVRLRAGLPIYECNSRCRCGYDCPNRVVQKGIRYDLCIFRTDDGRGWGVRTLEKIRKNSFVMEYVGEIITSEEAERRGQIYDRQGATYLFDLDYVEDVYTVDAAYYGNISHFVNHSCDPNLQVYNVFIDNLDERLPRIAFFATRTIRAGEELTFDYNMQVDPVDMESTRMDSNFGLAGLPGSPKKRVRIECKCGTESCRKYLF
# How it was run: as §1
# SET7 = biological target: T3, SET7 (Homo sapiens, UniProt Q8WTS6); assay: In vitro methylation assay, SET7 with histone H3 as substrate; type: biochemical; conditions: compound at 100 μM
# T3 sequence (Q8WTS6 1-366): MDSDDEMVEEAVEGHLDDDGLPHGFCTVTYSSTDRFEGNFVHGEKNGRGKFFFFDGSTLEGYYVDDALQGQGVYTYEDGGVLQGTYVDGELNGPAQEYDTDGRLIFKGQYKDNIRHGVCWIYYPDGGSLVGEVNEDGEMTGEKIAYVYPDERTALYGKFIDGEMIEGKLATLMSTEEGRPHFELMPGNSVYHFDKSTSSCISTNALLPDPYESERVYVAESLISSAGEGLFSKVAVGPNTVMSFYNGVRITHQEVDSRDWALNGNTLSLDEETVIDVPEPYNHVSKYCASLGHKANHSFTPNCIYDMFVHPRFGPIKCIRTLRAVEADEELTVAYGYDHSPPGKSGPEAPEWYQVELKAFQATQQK
# PRMT5 = PRMT5 (Homo sapiens, UniProt O14744); assay: In vitro methylation fluorograph, PRMT5 with histone H4 as substrate; type: biochemical; conditions: compound at 100 μM
# Chain of PRMT5 (O14744 whole entry, species assumed): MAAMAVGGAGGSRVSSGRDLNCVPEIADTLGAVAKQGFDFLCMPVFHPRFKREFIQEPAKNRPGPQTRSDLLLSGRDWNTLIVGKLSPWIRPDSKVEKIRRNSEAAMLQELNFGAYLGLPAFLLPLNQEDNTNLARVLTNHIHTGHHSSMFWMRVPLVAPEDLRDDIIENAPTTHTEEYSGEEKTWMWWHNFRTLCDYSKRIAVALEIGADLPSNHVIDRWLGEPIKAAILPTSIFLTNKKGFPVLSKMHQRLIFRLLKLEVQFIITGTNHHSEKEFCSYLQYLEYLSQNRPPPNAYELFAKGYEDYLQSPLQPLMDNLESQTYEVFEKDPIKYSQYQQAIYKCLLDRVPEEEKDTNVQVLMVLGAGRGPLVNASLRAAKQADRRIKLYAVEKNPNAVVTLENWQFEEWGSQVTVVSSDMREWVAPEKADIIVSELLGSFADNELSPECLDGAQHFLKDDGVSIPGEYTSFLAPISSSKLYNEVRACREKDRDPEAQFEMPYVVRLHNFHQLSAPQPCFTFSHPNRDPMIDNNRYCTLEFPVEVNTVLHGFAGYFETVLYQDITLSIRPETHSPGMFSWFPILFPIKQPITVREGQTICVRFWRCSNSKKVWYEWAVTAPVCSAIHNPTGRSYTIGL
# How it was run: as §1
# DOTL1 = DOTL1 (Homo sapiens, UniProt Q8TEK3); assay: In vitro methylation fluorograph, DOTL1 with nucleosome as substrate; type: biochemical; conditions: compound at 100 μM
# Chain of DOTL1 (Q8TEK3 whole entry): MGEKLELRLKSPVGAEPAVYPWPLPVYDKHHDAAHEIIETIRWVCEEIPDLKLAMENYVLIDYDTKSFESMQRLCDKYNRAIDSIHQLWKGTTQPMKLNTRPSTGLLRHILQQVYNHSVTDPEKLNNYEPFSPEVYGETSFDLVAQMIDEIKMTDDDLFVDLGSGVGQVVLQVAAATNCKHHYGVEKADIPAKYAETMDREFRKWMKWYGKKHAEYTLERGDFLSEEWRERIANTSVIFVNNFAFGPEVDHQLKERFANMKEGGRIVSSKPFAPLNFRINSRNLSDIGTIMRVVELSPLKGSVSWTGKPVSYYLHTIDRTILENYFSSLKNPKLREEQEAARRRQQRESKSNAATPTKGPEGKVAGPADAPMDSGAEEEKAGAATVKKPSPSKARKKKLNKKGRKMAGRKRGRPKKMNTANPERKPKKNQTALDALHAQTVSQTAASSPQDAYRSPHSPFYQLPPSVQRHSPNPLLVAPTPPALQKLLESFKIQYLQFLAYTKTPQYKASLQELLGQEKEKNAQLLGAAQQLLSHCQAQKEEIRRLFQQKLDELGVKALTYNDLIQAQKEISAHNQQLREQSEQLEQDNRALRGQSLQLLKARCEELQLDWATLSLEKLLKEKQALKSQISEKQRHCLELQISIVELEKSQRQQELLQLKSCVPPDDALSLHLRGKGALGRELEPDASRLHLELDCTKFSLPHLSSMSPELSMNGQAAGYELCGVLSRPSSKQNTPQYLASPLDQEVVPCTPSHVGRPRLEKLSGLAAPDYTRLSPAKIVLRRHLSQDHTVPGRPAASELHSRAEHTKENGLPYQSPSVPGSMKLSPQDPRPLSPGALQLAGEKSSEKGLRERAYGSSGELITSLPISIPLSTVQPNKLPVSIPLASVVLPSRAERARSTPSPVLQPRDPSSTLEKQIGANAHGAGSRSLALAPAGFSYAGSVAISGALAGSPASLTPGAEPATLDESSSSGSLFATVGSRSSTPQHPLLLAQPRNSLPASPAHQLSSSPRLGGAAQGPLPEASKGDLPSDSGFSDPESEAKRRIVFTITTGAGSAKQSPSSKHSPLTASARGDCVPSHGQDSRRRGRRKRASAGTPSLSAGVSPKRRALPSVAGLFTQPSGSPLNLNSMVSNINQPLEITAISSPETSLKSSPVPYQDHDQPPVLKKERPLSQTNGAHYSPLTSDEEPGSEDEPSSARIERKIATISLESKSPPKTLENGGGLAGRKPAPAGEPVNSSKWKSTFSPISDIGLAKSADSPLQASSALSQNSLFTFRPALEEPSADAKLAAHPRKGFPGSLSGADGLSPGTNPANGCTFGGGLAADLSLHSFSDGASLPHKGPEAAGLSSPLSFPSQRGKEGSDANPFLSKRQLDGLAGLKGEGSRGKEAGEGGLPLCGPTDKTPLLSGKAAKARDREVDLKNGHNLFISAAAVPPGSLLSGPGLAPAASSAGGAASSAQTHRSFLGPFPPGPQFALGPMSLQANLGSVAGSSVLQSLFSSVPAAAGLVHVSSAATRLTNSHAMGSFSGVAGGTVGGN
# How it was run: as §1
# G9a = biological target: T4, G9a (Homo sapiens, UniProt Q96KQ7); assay: In vitro methylation fluorograph, G9a with H3 as substrate; type: biochemical; conditions: compound at 100 μM
# T4 sequence (Q96KQ7 1-1210): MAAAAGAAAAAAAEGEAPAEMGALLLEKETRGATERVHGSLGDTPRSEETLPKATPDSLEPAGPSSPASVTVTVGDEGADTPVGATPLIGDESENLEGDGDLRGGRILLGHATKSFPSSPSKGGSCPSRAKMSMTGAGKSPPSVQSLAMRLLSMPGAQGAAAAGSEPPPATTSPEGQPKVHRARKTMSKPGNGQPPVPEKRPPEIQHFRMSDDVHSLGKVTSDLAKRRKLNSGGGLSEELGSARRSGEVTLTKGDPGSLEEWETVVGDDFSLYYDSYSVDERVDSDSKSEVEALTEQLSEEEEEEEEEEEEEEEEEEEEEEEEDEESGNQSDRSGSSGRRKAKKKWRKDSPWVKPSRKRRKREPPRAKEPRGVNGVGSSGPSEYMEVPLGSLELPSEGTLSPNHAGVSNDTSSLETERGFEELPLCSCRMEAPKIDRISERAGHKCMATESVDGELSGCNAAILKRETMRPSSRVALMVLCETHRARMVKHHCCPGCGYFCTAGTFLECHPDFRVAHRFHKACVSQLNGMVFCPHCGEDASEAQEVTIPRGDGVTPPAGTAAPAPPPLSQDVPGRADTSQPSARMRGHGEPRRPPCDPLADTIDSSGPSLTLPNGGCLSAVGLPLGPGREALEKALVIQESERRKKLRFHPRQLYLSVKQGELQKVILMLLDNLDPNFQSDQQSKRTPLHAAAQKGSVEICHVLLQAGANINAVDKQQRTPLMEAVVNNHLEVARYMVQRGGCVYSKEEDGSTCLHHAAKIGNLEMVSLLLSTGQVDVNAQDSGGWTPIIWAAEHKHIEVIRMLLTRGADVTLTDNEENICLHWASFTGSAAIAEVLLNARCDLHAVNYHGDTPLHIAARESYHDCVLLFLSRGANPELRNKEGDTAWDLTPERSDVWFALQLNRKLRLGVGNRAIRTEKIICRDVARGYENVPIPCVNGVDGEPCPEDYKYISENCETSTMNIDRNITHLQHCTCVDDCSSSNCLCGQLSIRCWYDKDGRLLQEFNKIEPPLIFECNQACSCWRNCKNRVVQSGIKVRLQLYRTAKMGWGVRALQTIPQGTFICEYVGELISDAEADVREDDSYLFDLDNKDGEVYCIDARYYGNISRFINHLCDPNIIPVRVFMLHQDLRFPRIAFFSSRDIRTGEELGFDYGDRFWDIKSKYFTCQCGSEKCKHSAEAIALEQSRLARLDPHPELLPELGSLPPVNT
# How it was run: as §1
# PRMT3 = PRMT3 (Homo sapiens, UniProt O60678); assay: In vitro methylation fluorograph, PRMT3 with NPL3 and rpS2 as substrates; type: biochemical; conditions: compound at 100 μM
# Chain of PRMT3 (O60678 whole entry, species assumed): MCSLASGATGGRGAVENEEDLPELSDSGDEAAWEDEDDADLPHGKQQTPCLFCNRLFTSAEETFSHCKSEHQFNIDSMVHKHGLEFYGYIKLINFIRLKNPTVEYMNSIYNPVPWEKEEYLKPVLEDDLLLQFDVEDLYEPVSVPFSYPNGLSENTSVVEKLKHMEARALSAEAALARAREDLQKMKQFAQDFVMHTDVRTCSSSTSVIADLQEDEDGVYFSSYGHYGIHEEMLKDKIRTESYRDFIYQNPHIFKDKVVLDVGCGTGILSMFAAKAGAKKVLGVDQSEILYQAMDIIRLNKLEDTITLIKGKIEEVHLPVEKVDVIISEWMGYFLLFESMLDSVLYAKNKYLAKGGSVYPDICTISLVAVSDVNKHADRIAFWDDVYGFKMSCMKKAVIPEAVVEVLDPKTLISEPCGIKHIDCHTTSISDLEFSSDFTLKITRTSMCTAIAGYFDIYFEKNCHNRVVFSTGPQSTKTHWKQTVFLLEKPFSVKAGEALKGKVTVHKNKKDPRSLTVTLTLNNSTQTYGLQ
# How it was run: as §1
# CARM1 [4] = biological target: T1, CARM1; assay: In vitro methylation assay, CARM1 with PABP1 as substrate; type: biochemical; conditions: for effect against PABP1 methylation by CARM1 (fluorograph): compound at 20 μM
Structure (SMILES),inhibition of CARM1 activity on various substrates (fluorograph) (CARM1 [1]),effects on cell viability (LNCaP cells),concentration effective on PSA reporter activity [2] [µM],inhibition of Flag-PABP1 methylation [3],activity against Suv39H1 (fluorograph) (Suv39H1),activity against SET7 (fluorograph) (SET7),inhibition of PRMT5 (fluorograph) (PRMT5),activity against DOTL1 (fluorograph) (DOTL1),activity against G9a (fluorograph) (G9a),inhibition of PRMT3 (fluorograph) (PRMT3),"enzyme preference of inhibition (in words) (CARM1 [4]; series 7a-m, IC50 determination vs PRMT1, CARM1, SET7 (Table S1))",effect against PABP1 methylation by CARM1 (fluorograph) (CARM1 [4])
O=C1/C(=C/c2ccc(O)c(Br)c2)CN(CC(=O)c2ccccc2)C/C1=C\c1ccc(O)c(Br)c1 [8l],strongly inhibited,no or little effects,30,only 7g was able to inhibit,No significant activity,No significant activity,high inhibition,No significant activity,No significant activity,,,
"O=C1/C(=C/c2ccc(O)c(Br)c2)CN(Cc2ccccc2)C/C1=C\c1ccc(O)c(Br)c1 [7g, 1-benzyl-3,5-bis(3-bromo-4-hydroxybenzylidene) piperidin-4-one]",strongly inhibited,no or little effects,,able to inhibit,No significant activity,No significant activity,,No significant activity,No significant activity,able to inhibit to some extent,preferably inhibited CARM1,
O=C1/C(=C/c2ccc(O)c(Br)c2)CN(CCCc2ccccc2)C/C1=C\c1ccc(O)c(Br)c1 [8k],,,,,,,,,,,,no effect
O=C1/C(=C/c2ccc(O)c(Br)c2)CN(Cc2cccc(Cl)c2)C/C1=C\c1ccc(O)c(Br)c1 [8e],strongly inhibited,,,only 7g was able to inhibit,No significant activity,No significant activity,high inhibition,No significant activity,No significant activity,able to inhibit to some extent,,
Cc1ccc(CN2C/C(=C\c3ccc(O)c(Br)c3)C(=O)/C(=C/c3ccc(O)c(Br)c3)C2)cc1 [8c],,,,,,,,,,,,no effect
